Measurements from ChEMBL document CHEMBL1131146, “4-Alkynylphenyl imidazolylpropyl ethers as selective histamine H3-receptor antagonists with high oral central nervous system activity” (J Med Chem, 1998).

Tests used:
[1] = molecular target: Histamine H3 receptor (Mus musculus) (UniProt P58406); assay: In vivo antagonist activity at Histamine H3 receptor was screened by measuring the effect on brain histamine turnover after oral application to mice.; format: functional, organism-based
Summary of the method: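 Swiss mice dosed orally; in vivo H3 antagonist activity tested at least in triplicate, per Garbarg et al.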

[2] = molecular target: Histamine H1 receptor (Cavia porcellus) (UniProt P31389); assay: Compound was tested in vitro for its Histamine H1 receptor activity on guinea pig ileum.; format: functional, tissue-based
Sequence of Histamine H1 receptor (Cavia porcellus) (P31389 whole entry): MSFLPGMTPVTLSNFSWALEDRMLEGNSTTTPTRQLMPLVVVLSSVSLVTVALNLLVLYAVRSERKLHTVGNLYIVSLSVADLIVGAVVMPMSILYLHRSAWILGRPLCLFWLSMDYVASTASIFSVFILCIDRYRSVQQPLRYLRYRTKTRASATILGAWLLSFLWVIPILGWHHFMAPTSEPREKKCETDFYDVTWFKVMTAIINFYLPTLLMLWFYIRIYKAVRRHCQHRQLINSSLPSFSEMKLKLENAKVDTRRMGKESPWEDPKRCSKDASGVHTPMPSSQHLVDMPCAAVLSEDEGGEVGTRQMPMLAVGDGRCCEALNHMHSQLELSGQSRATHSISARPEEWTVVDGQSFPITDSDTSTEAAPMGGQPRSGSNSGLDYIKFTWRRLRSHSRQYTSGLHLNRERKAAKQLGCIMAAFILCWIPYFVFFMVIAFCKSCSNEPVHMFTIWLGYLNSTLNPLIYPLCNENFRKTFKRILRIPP

[3] = molecular target: Histamine H2 receptor (Cavia porcellus) (UniProt P47747); assay: Compound was tested in vitro for its Histamine H2 receptor activity on guinea pig atrium.; format: functional, tissue-based; details: Cardiac atrium
Sequence of Histamine H2 receptor (Cavia porcellus) (P47747 whole entry): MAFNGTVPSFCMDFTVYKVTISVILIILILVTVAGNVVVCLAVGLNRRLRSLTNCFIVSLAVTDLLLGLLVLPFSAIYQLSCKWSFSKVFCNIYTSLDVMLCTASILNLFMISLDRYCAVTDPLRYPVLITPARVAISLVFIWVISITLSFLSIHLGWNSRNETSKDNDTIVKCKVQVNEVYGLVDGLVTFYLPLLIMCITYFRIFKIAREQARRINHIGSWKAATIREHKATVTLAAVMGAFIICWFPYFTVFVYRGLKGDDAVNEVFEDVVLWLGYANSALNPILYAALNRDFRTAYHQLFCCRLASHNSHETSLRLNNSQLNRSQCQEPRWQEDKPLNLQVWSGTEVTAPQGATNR

[4] = molecular target: Histamine H3 receptor (Rattus norvegicus) (UniProt Q9QYN8); assay: (§1) In vitro antagonist potency at Histamine H3 receptor measured as K+-evoked [3H]histamine release from synaptosomes of rat cerebral cortex.; format: functional, subcellular; details: Brain
Sequence of Histamine H3 receptor (Rattus norvegicus) (Q9QYN8 whole entry): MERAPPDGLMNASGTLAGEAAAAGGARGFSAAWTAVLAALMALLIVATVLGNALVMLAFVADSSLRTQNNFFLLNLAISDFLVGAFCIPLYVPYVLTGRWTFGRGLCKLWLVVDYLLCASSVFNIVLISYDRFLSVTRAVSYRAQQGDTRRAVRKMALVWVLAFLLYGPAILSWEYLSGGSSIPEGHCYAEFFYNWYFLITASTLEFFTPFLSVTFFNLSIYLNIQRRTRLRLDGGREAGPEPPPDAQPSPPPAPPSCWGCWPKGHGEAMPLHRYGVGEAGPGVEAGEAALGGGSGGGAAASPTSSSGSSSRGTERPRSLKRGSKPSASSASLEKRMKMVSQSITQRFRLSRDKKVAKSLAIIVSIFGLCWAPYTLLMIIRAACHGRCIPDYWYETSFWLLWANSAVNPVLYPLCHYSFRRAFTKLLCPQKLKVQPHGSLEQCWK
Summary of the method: (§2)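 Rat cerebral cortex synaptosomes; [³H]histamine release evoked by K⁺ depolarization; antagonist activity measured at least in triplicate, per Garbarg et al.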

[5] = molecular target: Histamine H3 receptor (Rattus norvegicus, UniProt Q9QYN8); assay: as §1; format: functional, subcellular, Brain; summary of the method: as §2
Sequence of Histamine H3 receptor (Q9QYN8 whole entry): as above

[6] = molecular target: Histamine H1 receptor (Cavia porcellus) (UniProt P31389); assay: Compound was tested in vitro for its Histamine H1 receptor activity on guinea pig ileum; format: functional, tissue-based

Sequence of Histamine H3 receptor (Mus musculus) (P58406 whole entry): as the sequence (Q9QYN8 whole entry) above, with T15A, A286T, A290G, R387H, I389V counted along it

Row | ED50 [1] | -Log K [2] | -Log K [3] | -Log K [4] | Ki [5] | Structure (SMILES) | -Log K [6]
1 | 2.2 mg/kg | < 5.6 | < 4.6 | 6.9 | – | CC(C)(C)C#Cc1ccc(OCCCc2c[nH]cn2)cc1 | –
2 | – | – | – | – | 123 nM | CC(C)(C)C#Cc1ccc(OCCCc2cnc[nH]2)cc1 | –
3 | – | – | – | – | 2.3 nM | C#Cc1ccc(OCCCc2cnc[nH]2)cc1 | –
4 | 2.2 mg/kg | < 5.9 | < 4.7 | 6.9 | – | CCCC#Cc1ccc(OCCCc2c[nH]cn2)cc1 | –
5 | 1.3 mg/kg | < 5 | < 4.7 | 8.1 | 7.5 nM | CC#Cc1ccc(OCCCc2c[nH]cn2)cc1 | –
6 | 0.12 mg/kg | – | < 4.8 | 8.6 | – | C#Cc1ccc(OCCCc2c[nH]cn2)cc1 | < 5.5
7 | – | – | – | – | 140 nM | CCCC#Cc1ccc(OCCCc2cnc[nH]2)cc1 | –

Row | Structure (SMILES) | ED50 [1] | -Log K [2] | -Log K [3] | -Log K [4] | Ki [5] | -Log K [6]
8 | C[Si](C)(C)C#Cc1ccc(OCCCc2c[nH]cn2)cc1 | 1.1 mg/kg | – | < 4.6 | 7.4 | 36 nM | < 5
